Series [1] concerns B16. Briefly: Cytotoxicity against mouse B16 cells by MTT assay. The class given is functional, cell-based. (In general: Tetrazolium assays rely on reduction of a dye to a coloured formazan, in cell work by metabolically active cells.)
The species named for series [2] is Mus musculus. Briefly: Toxicity in mouse assessed as irritant dose causing ear redness after 24 hours by inflammation assay. The format is organism-based. As to conditions: in vivo. The method in brief: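 Compound applied to the mouse ear as an acetone (Me2CO) solution. Ear redness was scored 4 and 24 h after application. […] TPA served as the reference irritant.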

The species named for series [3] is Mus musculus. Briefly: Toxicity in mouse assessed as irritant dose causing ear redness after 4 hours by inflammation assay. The following applies: in vivo. The format is organism-based. The method in brief:
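Test solution in Me2CO applied to the mouse ear; ear redness scored 4 and 24 h after application. […] TPA (12-O-tetradecanoylphorbol 13-acetate) run as reference irritant.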

Converted amounts (≈) assume the structure as drawn.

The IC50 is the concentration that inhibits the measured activity by half. Low readings indicate inhibition by little substance, high ones a need for much substance. Turning to `CC[C@]1(O)C[C@@H]2CN(CCc3c([nH]c4ccccc34)[C@@](C(=O)OC)(c3cc4c(cc3OC)N(C)[C@H]3[C@@](O)(C(=O)OC)[C@H](OC(C)=O)[C@]5(CC)C=CCN6CC[C@]43[C@@H]65)C2)C1` [VINBLASTINE], the IC50 in series [1] worked out at 3.6 µg/mL (≈ 4.44 µM).
Turning to `C=C1[C@H](OC(C)=O)[C@H]2[C@@H](OC(C)=O)[C@@H](C)C[C@]2(OC(C)=O)C(=O)[C@@H](C)/C=C/C(C)(C)C(=O)[C@H](OC(C)=O)[C@H]1OC(C)=O`, the ID50 in series [2] was over 100 µg.
Same read-out and setting: then `C=C1[C@H](OC(C)=O)[C@H]2[C@@H](OC(C)=O)[C@@H](C)C[C@]2(OC(C)=O)C(=O)[C@@H](C)/C=C/C(C)(C)C(=O)[C@H](OC(C)=O)[C@H]1OC(=O)c1ccccc1`, with over 100 µg.
In the case of `C=C1[C@H](OC(=O)c2ccccc2)[C@@H](OC(C)=O)[C@@H](OC(C)=O)C(C)(C)/C=C/[C@H](C)C(=O)[C@@]2(OC(C)=O)C[C@@](C)(OC(C)=O)[C@H](OC(C)=O)[C@@H]2[C@H]1OC(C)=O`, the ID50 in series [2] is over 100 µg. Moreover, the IC50 in series [1] was over 5 µg/mL.
Regarding `C=C1[C@H](OC(C)=O)[C@H]2[C@@H](OC(C)=O)[C@](C)(OC(=O)c3ccccc3)C[C@]2(OC(C)=O)C(=O)[C@@H](C)/C=C/C(C)(C)C(=O)[C@H](OC(C)=O)[C@H]1OC(C)=O`, the ID50 in series [2] is over 100 µg.
Regarding `CCCCCCCCCCCCCC(=O)O[C@@H]1[C@@H](C)[C@@]2(O)[C@@H](C=C(CO)C[C@]3(O)C(=O)C(C)=C[C@@H]23)[C@@H]2C(C)(C)[C@]12OC(C)=O` [PHORBOL MYRISTATE ACETATE], the ID50 in series [2] came to 0.0085 µg; in series [3] it was 0.012 µg.
With `C=C1[C@H](OC(C)=O)[C@@H](OC(C)=O)[C@@H](OC(C)=O)C(C)(C)/C=C/[C@H](C)C(=O)[C@@]2(OC(C)=O)C[C@@](C)(OC(=O)c3ccccc3)[C@H](OC(C)=O)[C@@H]2[C@H]1OC(C)=O`, the ID50 in series [2] was over 100 µg. The IC50 in series [1] was over 5 µg/mL.
Consider `C=C1[C@H](OC(=O)c2ccccc2)[C@@H](OC(C)=O)[C@@H](OC(C)=O)C(C)(C)/C=C/[C@H](C)C(=O)[C@@]2(OC(C)=O)C[C@H](C)[C@H](OC(C)=O)[C@@H]2[C@H]1OC(C)=O`, for which the ID50 in series [2] is over 100 µg.

These data come from ChEMBL document CHEMBL1155748, “New jatrophane diterpenoid esters from Euphorbia turczaninowii” (J Nat Prod, 2001).
